Consider ten molecules from publication PMC4092037 (American journal of reproductive immunology (New York, N.Y. …, 2013).

For experiment [1], the target named is T1, human CMKLR1 (Homo sapiens, UniProt Q99788).
T1 sequence (Q99788 1-373): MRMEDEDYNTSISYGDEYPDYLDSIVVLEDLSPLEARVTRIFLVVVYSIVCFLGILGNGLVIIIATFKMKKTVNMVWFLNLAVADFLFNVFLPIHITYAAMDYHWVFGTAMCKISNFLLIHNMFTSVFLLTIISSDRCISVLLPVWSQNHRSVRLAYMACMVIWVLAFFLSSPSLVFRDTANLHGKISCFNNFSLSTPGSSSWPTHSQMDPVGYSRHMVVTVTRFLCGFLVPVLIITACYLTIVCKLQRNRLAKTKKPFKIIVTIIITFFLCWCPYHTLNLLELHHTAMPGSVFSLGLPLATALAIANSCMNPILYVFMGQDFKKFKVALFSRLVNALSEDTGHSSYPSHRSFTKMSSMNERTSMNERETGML
Nature of the experiment: cAMP assay, huCMKLR1/HEK293. It is filed as cell-based. The conditions noted are these: forskolin 10 μM, 30 min at 37°C. On the technique in general: Changes in cAMP serve as a functional read-out for many G protein-coupled receptors.

Experiment [2] concerns WT/HEK293 cells. Nature of the experiment: cAMP assay, WT/HEK293. The format is cell-based. The conditions noted are these: 30 min at 37°C. A digest of the protocol: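 Wild-type HEK293 cells were plated at 5 × 10^5/well, cultured for 24 h and serum-starved for 4 h. Exposed for 30 min at 37°C to test compound, forskolin 10 μM, both together, or medium. Washed with cold PBS and lysed. Lysate cAMP was measured by kit and normalised to total protein (BCA); conditioned medium was also assayed. Mean ± S.E.M.; one-way ANOVA with SNK test.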

Experiment [3] deals with T1, human CMKLR1. Nature of the experiment: In vitro transwell chemotaxis assay, huCMKLR1/L1.2. The conditions noted are these: for chemotaxis: 4 h at 37°C, fluorescence 560/580 nm. The format is cell-based.
Experiment [4] deals with primary Leydig cells. Briefly: Testosterone production, primary Leydig cell culture. It is filed as cell-based, Sprague-Dawley rat. To be noted: 24 h; for hCG-stimulated testosterone production: hCG 0.01 IU/mL, vs hCG group. A digest of the protocol: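 Leydig cells came from five male rats aged 3–4 months. Decapsulated testes were digested for 15 min at 34°C in DMEM/F12-0.1% BSA with 0.5 mg/mL collagenase IA and 0.25 mg/mL soybean trypsin inhibitor. Filtered, purified on a Percoll gradient, cultured at 34°C, 5% CO2, and purity checked by 3β-HSD staining. Treated for 24 h with test compound ± hCG 0.01 IU/mL. Medium testosterone by 125I RIA; mean ± S.E.M.; ANOVA/SNK.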

The test system of experiment [5] is antral follicles. Nature of the experiment: Progesterone production, antral follicle culture. The format is cell-based, Sprague-Dawley rat. To be noted: hCG 0.01 IU/mL, 6 h, vs hCG group. A digest of the protocol: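 Immature female rats (21–23 days) were primed with PMSG, 30 IU i.p. per rat. Follicles over 900 μm were isolated 48 h later into ice-cold saline and preincubated at 3 per well in DMEM/F12-0.1% BSA at 37°C. Treated for 6 h with test compound, alone or with hCG 0.01 IU/mL. Medium progesterone measured by 125I RIA (sensitivity 0.02 ng/mL). Mean ± S.E.M.; one-way ANOVA with SNK test.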

Experiment [6] concerns the target T1, human CMKLR1. Briefly: Radioligand binding assay, huCMKLR1/HEK293.
The target of a further experiment is T2, human GPR1 (Homo sapiens, UniProt P46091).
T2 sequence (P46091 1-355): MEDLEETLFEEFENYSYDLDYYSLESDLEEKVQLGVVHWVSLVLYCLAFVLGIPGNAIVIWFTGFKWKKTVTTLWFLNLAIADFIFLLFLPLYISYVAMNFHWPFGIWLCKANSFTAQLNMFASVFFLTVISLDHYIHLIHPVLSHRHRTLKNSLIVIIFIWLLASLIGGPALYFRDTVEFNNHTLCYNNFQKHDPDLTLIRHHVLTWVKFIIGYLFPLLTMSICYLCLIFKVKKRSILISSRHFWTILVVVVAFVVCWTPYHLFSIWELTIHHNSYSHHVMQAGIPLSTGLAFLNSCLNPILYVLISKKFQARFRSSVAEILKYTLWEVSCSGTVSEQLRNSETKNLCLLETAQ
Briefly: Radioligand binding assay, huGPR1/HEK293. A digest of the protocol:
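Competition binding on intact huGPR1/HEK293 cells, with neuronostatin as the negative-control peptide. After incubation, cells were pelleted at 1000 × g for 10 min, washed three times, and counted in a γ-spectrophotometer.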

For experiment [7], the target named is T1, human CMKLR1. Nature of the experiment: Receptor internalization assay, huCMKLR1/HEK293. It is filed as cell-based. The conditions noted are these: 100 nM, 30 min at 37°C, confocal, four independent experiments.
In the next experiment the test system is human granulose cell. The conditions noted are these: human granulosa cells; cited from earlier work.
For experiment [8], the system named is CMKLR1. To be noted: cited from earlier work.
For another experiment, the system named is GPR1. The conditions noted are these: cited from earlier work.
The next experiment relates to CCRL2. The conditions noted are these: cited from earlier work.
In experiment [9] the test system is WT/HEK293 cells. Nature of the experiment: Internalization assay, wild-type HEK293. It is filed as cell-based. To be noted: 100 nM, 30 min at 37°C, confocal. A digest of the protocol: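 Cells were grown on 0.1% gelatin-coated coverslips and serum-starved for 4 h at 50–60% confluence. […] Fixed in 4% paraformaldehyde and permeabilised with 0.1% Triton X-100. Stained overnight at 4°C with rat anti-human CMKLR1 mAb, then Alexa-488 anti-rat for 2 h, with DAPI. Examined by confocal microscopy; four independent experiments.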

For experiment [10], the system named is WT/HEK293 cells. Nature of the experiment: Immunocytochemistry of C-FOS, WT/HEK293. It is filed as cell-based. The conditions noted are these: 100 nM, 30 min at 37°C. A digest of the protocol:
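Coverslips coated with 0.1% gelatin. […] Fixed in 4% paraformaldehyde for 30 min and permeabilised with 0.1% Triton X-100 for 10 min. Stained with rabbit anti-C-FOS overnight at 4°C, then Alexa-488 anti-rabbit for 1 h, with DAPI nuclear stain. Imaged by confocal microscopy.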

Experiment [11] relates to WT/HEK293 cells. Nature of the experiment: C-FOS gene expression. The format is cell-based. The conditions noted are these: 30 nM, 30 min at 37°C, data not shown.
The subject of the next experiment is WT/L1.2 cells. Nature of the experiment: In vitro transwell chemotaxis assay, WT/L1.2. The format is cell-based. To be noted: 0.3, 1, 10, 100 nM, 4 h at 37°C. The essentials:
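Wild-type L1.2 cells were pretreated overnight with sodium butyrate. […] After 4 h migration at 37°C, cells in the lower chamber were stained with CellTiter Blue and read by fluorescence at 560/580 nm. Run in parallel with the CMKLR1-transfected line.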

The subject of experiment [12] is CMKLR1. The conditions noted are these: cited from earlier work. This is another data set of the same source.
Experiment [13] deals with primary Leydig cells. Nature of the experiment: Steroidogenic enzyme gene expression, primary Leydig cells. To be noted: beta-actin reference, 24 h. The format is cell-based, Sprague-Dawley rat. The essentials:
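Leydig cells from testes of five Sprague-Dawley males (3–4 months): collagenase IA digestion, 15 min at 34°C; 70 μm filtration; Percoll gradient (1.030–1.096 g/mL); culture at 34°C, 5% CO2; purity by 3β-HSD staining.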

The test system of experiment [14] is antral follicles. Briefly: Steroidogenic enzyme gene expression, antral follicles. It is filed as cell-based, Sprague-Dawley rat. To be noted: large antral follicles, beta-actin reference, 6 h.

Read-outs that look alike come from different tables or passages of the source. Ends that are not written are not given here.

Take `C=C[C@@]1(C)CC(=O)[C@]2(O)[C@@]3(C)[C@@H](O)CCC(C)(C)[C@@H]3[C@H](O)[C@H](OC(C)=O)[C@@]2(C)O1` [forskolin, reference compound]: the “increase in cAMP production” value on human CMKLR1 [1] and with WT/HEK293 cells [2] (forskolin 10 μM) was “more than 50 fold” throughout.

In the case of AGEDPHSFYFPGQFA [huC-15], the chemotaxis entry on human CMKLR1 [3] (1 nM) and on human CMKLR1 [3] (10 nM) was “no chemotactic actions” in each case. In addition, in the experiment on primary Leydig cells [4] (100 nM), the hCG-stimulated testosterone production entry is recorded as “no such kind of suppression”.

For “C-20: 20 amino acid chemerin-derived peptide; used without species prefix for huC-20 or mC-20 (VQRAGEDPHSFYFPGQFAFS)”, in the experiment with human CMKLR1 [3] (of 0.3, 1, 10, 100 nM tested), the “lowest effective dose for chemotaxis” value is 1 nM. The hCG-stimulated testosterone production result in the experiment with primary Leydig cells [4] (1 nM) and with primary Leydig cells [4] (10 nM) was “not effective” in each case. The hCG-stimulated progesterone production entry in the experiment on antral follicles [5] (1 nM) and with antral follicles [5] (10 nM) was “not effective” in each case.

A word on the IC50: it is the concentration needed to halve the response being measured. For IAQAGEDPHGYFLPGQFAFS [mC-20], the IC50 is 2.5 nM at human CMKLR1 [6] and 5 nM at human GPR1.

For the molecule LRQFLQKSLAAAT [NTS], the CMKLR1 internalization entry at human CMKLR1 [7] is “negative control”. Moreover, the chemotaxis result at human CMKLR1 [3] (1 nM) and on human CMKLR1 [3] (10 nM) was “no chemotactic actions” in each case.

VQRAGEDPHSFYFPGQFAFS [huC-20]: the IC50 at human CMKLR1 [6] is 1.6 nM; at human GPR1 it was 3.5 nM.

For “chemerin: The active protein of 137 amino acids in human was named chemerin”, the “IGF-1-induced progesterone and estradiol secretion” value in the experiment with human granulose cell is recorded as “inhibited”. In the experiment with CMKLR1 [8], the leukocyte chemotaxis result is reported as “promotes leukocyte chemotaxis” and the receptor internalization entry was “triggers receptor internalization”. In the experiment on GPR1, the receptor internalization result is given as “stimulates receptor internalization”. In addition, the internalization and chemotaxis entry in the experiment on CCRL2 is on record as “stimulates neither internalization nor chemotaxis”.

In the case of “huChemerin: Human recombinant chemerin purchased from R&D Systems”, the IC50 in the experiment with human GPR1 (read-out: IC50 (displacement of iodochemerin), huGPR1/HEK293 cells, about 1,000,000 per tube, 2 nM iodochemerin, 16 h at 23°C) worked out at 0.5 nM. For the same molecule, the internalization entry in the experiment on WT/HEK293 cells [9] is recorded as “No internalization observed”. In addition, the C-FOS protein expression entry with WT/HEK293 cells [10] is recorded as “No such stimulation”. Also, the C-FOS gene expression entry in the experiment on WT/HEK293 cells [11] is reported as “No such stimulation”. Moreover, in the experiment on WT/HEK293 cells [2] (10 nM peptide/protein + 10 μM forskolin cotreatment), the “forskolin-stimulated cAMP production” value is listed as “no effect”. In the experiment on WT/L1.2 cells, the chemotactic response entry was “no chemotactic response”.

B1: prochemerin: secreted as an inactive precursor, which is 143 amino acids long in human (protein, UniProt Q99969 21-163, looked up)
pro-form: ELTEAQRRGLQVALEEFHKHPPVQWAFQETSVESAVDTPFPAGIFVRLEFKLQQTSCRKRDWKKPECKVRPNGRKRKCLACIKLGSEDKVLGRLVHCPIETQVLREAEEHQETQCLRVQRAGEDPHSFYFPGQFAFSKALPRS
modifications: pro-form
Take B1: in the experiment on CMKLR1 [12], the “affinity for CMKLR1” value is reported as “very low affinity”.

B2: mChemerin: mouse recombinant chemerin purchased from R&D Systems (protein, UniProt Q9DD06 21-156, looked up)
Retinoic acid receptor …: EPELSETQRRSLQVALEEFHKHPPVQLAFQEIGVDRAEEVLFSAGTFVRLEFKLQQTNCPKKDWKKPECTIKPNGRRRKCLACIKMDPKGKILGRIVHCPILKQGPQDPQELQCIKIAQAGEDPHGYFLPGQFAFS
Regarding B2, the hCG-stimulated testosterone production result with primary Leydig cells [4] (1 nM), in the experiment with primary Leydig cells [4] (10 nM) and in the experiment on primary Leydig cells [4] (100 nM) was “suppressed” throughout. Also, the basal testosterone production result in the experiment on primary Leydig cells [4] (no hCG, 1, 10, 100 nM) is “No effect was observed”. Moreover, the 17β-HSD gene expression entry with primary Leydig cells [13] and with antral follicles [14] was “not affected” in each case. Also, the StAR gene expression result in the experiment on primary Leydig cells [13] and with antral follicles [14] was “not affected” each time. Further, the p450scc gene expression result in the experiment with primary Leydig cells [13] and in the experiment on antral follicles [14] was “not affected” throughout. Also, the 3β-HSD gene expression entry in the experiment on primary Leydig cells [13] (with hCG) and with antral follicles [14] (with hCG) was “suppression of 3β-HSD gene expression” throughout. In addition, the hCG-stimulated progesterone production result in the experiment on antral follicles [5] (10 nM) and in the experiment with antral follicles [5] (100 nM) was “effective” in each case.
